Screening data: PubChem, several laboratories
An excerpt weighted towards active compounds, which were near 2.5% of everything screened.
ABHD5 PLIN5 PPI – ABHD5-PLIN5 interaction inhibitors, primary screen, cell lysate, split luciferase complementation, luminescence; Perilipin-5 (Homo sapiens) + 1-acylglycerol-3-phosphate O-acyltransferase ABHD5 (Homo …; Split G. princeps luciferase complementation, 4 h; inhibition, % at 4 µM; 360,000 tested, 0.78% active; AID 602281, 2012;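 active = inhibition above the mean inhibition across every tested compound plus 3 SD, cut at about 22% in these data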;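 note: 0% = DMSO only wells and the 100% control is not disclosed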
Beta2AR agonist – beta2AR agonists driving receptor internalization, primary screen, cell-based, FAP fluorogen, flow cytometry | Beta-2 adrenergic receptor (Homo sapiens), P07550 | Am2.2-beta2AR cells | response, % (concentration not given with the values) | 340,000 tested, 0.43% active | AID 504454, 2011;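 active = response above a set limit, near 3 SD of response in nonfluorescent compounds, cut at about 42% in these data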
SENP1 FRET inh – human SENP1 catalytic domain inhibitors, primary screen, biochemical, FRET, uHTS. Sentrin-specific protease 1 (Homo sapiens), Q9P0U3. recombinant SENP1 catalytic domain, CyPet-SUMO1-YPet FRET cleavage. inhibition, % at 10 µM. 360,000 tested, 0.21% active;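 active = inhibition at least 30% at 10 µM, raw YFP signal under a set limit, fluorescence ratio 0.5 to 1.5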;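 note: 0% = enzyme with DMSO and 100% = no enzyme wells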
Target sequence (Q9P0U3 419-644 limits assumed): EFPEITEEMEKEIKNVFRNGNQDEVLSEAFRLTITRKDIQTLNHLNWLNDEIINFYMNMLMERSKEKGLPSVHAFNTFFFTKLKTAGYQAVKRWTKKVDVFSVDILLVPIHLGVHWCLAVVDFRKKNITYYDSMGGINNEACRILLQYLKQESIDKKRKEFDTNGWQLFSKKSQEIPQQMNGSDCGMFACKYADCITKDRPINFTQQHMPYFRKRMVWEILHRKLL
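Test system: recombinant human SENP1 catalytic domain, His6-tagged / Medium: pH 8 Tris buffer with EDTA, NaCl, BME, BSA, NP40, catalase / Also added: SUMO1 FRET substrate flanked by Cypet and Ypet, 25 nM / Times: 50 min reaction at room temperature / Signal: FRET, CFP and YFP emission / Control set: no-enzyme low control and enzyme-plus-DMSO high control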
GRK2 aptamer HTS – compounds blocking aptamer binding on GRK2 – biochemical, human GRK2, bead flow cytometry, HTS, primary screen; Beta-adrenergic receptor kinase 1 (Homo sapiens), P25098; FAM-aptamer displacement from GRK2; inhibition of aptamer binding, % at 10 µM; 330,000 tested, 0.59% active; AID 488847, 2010;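 active = inhibition of aptamer binding above 40%, roughly 3 SD of noise, on plates passing a quality check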;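 note: median bead fluorescence of bound FAM aptamer so fluorescent compounds give negative values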
NadD inh – inhibitors of S. aureus NadD, primary screen, biochemical, colorimetric, uHTS; Nicotinate-nucleotide adenylyltransferase NadD (Staphylococcus aureus N315); purified NadD enzyme, colorimetric absorbance read-out; inhibition, % at 20 µM; 360,000 tested, 0.78% active; AID 602399, 2012; in the data active = inhibition above about 26%
An asterisk follows results filed as active.

Results for COc1ccc(S(=O)(=O)N2CCN(Cc3cccc(Cl)c3)CC2)cc1 ?
ABHD5 PLIN5 PPI: -6; Beta2AR agonist: 1; SENP1 FRET inh: 1; GRK2 aptamer HTS: 1; NadD inh: -10

What do the screens show for `O=[N+]([O-])c1cc(/C=N/N/C(=N/c2ccccn2)c2ccccn2)ccc1O`?
ABHD5 PLIN5 PPI: -3; Beta2AR agonist: -2; SENP1 FRET inh: 34*; GRK2 aptamer HTS: 0; NadD inh: 5

Results for Cc1ccc(N2C(=O)C(NC(=O)c3ccccc3F)(C(F)(F)F)C3=C2CC(C)(C)CC3=O)cc1 (centres undefined) ?
ABHD5 PLIN5 PPI: 10; Beta2AR agonist: 9; SENP1 FRET inh: 0; GRK2 aptamer HTS: 75*; NadD inh: 1

Results for Cc1cc(N2C(=O)C=CC2=O)c([N+](=O)[O-])cc1C ?
ABHD5 PLIN5 PPI: 33*; Beta2AR agonist: 24; SENP1 FRET inh: 1; GRK2 aptamer HTS: 0; NadD inh: 4

What do the screens show for `O=C(CN1C(=O)c2ccccc2C1=O)NCC(=O)Nc1ccccc1`?
ABHD5 PLIN5 PPI: 2; Beta2AR agonist: -3; SENP1 FRET inh: 2; NadD inh: -2

How did COc1ccc(C(=O)N=c2sc3c(C)ccc(OC)c3n2C)cc1OC do in these assays?
ABHD5 PLIN5 PPI: 16; Beta2AR agonist: 47*; SENP1 FRET inh: 4; GRK2 aptamer HTS: 1; NadD inh: -7

How did Cc1cnc(NC(=O)CC2OC(=O)c3ccccc32)s1 (centres undefined) do in these assays?
ABHD5 PLIN5 PPI: 0; Beta2AR agonist: -2; SENP1 FRET inh: -1; NadD inh: -1

How did CC(NC(=O)CSc1nc2sc3c(c2c(=O)n1-c1ccccc1)CCCC3)c1ccccc1 (centres undefined) do in these assays?
ABHD5 PLIN5 PPI: -1; Beta2AR agonist: -10; SENP1 FRET inh: 0; GRK2 aptamer HTS: 1; NadD inh: 33*

What do the screens show for `O=C(NNC(=O)C1CC1)c1cc(Cl)nc2ccccc12`?
ABHD5 PLIN5 PPI: -4; Beta2AR agonist: -3; SENP1 FRET inh: 1; GRK2 aptamer HTS: 75*; NadD inh: 0

Results for O=C(CSc1nnc(-c2ccco2)c(-c2ccco2)n1)Nc1ccccc1 ?
ABHD5 PLIN5 PPI: 26*; Beta2AR agonist: -3; SENP1 FRET inh: 3; GRK2 aptamer HTS: 19; NadD inh: 15

How did O=C(COC(=O)c1ccc(NS(=O)(=O)c2cccs2)cc1)Nc1nc2c(F)c(F)c(F)cc2s1 do in these assays?
ABHD5 PLIN5 PPI: 4; Beta2AR agonist: -4; SENP1 FRET inh: -60; NadD inh: 50*

How did N#C/C(=C/c1ccc(N2CCCCCC2)o1)c1ccc(F)cc1 do in these assays?
ABHD5 PLIN5 PPI: 71*; Beta2AR agonist: -157; SENP1 FRET inh: -9; GRK2 aptamer HTS: 0; NadD inh: 22

How did CCOC(OCC)c1nc(N)[nH]c(=O)c1CCCCc1ccccc1 do in these assays?
ABHD5 PLIN5 PPI: -1; Beta2AR agonist: -4; SENP1 FRET inh: 2; NadD inh: -1

Results for O=C(c1ccc2c(c1)[nH]c(=S)n1c3ccccc3nc21)N1CCN(c2ncccn2)CC1 ?
ABHD5 PLIN5 PPI: 0; Beta2AR agonist: 62*; SENP1 FRET inh: -1; GRK2 aptamer HTS: 1; NadD inh: 18

Results for NNC(=O)c1c(O)c2cccc3c2n(c1=O)CCC3 ?
ABHD5 PLIN5 PPI: -1; Beta2AR agonist: -4; SENP1 FRET inh: -3; GRK2 aptamer HTS: 0; NadD inh: 1

What do the screens show for `CCOc1cccc(C=NNc2ccc(S(=O)(=O)Nc3ccccc3C(=O)O)cc2[N+](=O)[O-])c1O`?
ABHD5 PLIN5 PPI: -3; Beta2AR agonist: 4; SENP1 FRET inh: 4; GRK2 aptamer HTS: 1; NadD inh: 8

How did CCOc1ccc(CCN2C(=S)N([C@@H](CC(C)C)CN3CCC[C@@H]3CN3C(=S)NC[C@@H]3CC(C)C)C[C@@H]2Cc2ccc(O)cc2)cc1 do in these assays?
ABHD5 PLIN5 PPI: 11; SENP1 FRET inh: 2; NadD inh: 20

What do the screens show for `Cc1ccc(CNC(=O)c2cc3c(=O)n4ccccc4nc3n(CC3CCCO3)c2=N)cc1` (centres undefined)?
ABHD5 PLIN5 PPI: 6; Beta2AR agonist: -4; SENP1 FRET inh: -28; GRK2 aptamer HTS: 0; NadD inh: 3

What do the screens show for `O=C(NCc1ccccc1Cl)c1ccc(NC2=NC3CS(=O)(=O)CC3S2)cc1` (centres undefined)?
ABHD5 PLIN5 PPI: -6; Beta2AR agonist: 2; SENP1 FRET inh: 2; GRK2 aptamer HTS: 0; NadD inh: -4
